In PMC7302971 (Bioorganic chemistry, 2020):
Read-outs that look alike come from different tables or passages of the source.

Legend:
[1] = target: HDAC4 (Homo sapiens, UniProt P56524); assay: HDAC enzyme activity assay; format: biochemical; settings: for remaining activity at 50 µM: read-out: Residual HDAC4 activity at 50 μM
Procedure, shortened: (§1)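 HDAC4 and HDAC8 were in-house recombinant enzymes. Each was preincubated with inhibitor, either a single 50 μM screen or serial dilutions, for 60 min at 30 °C in Tris-HCl pH 8.0/KCl/Pluronic buffer. Substrate was 20 μM Boc-Lys(trifluoroacetyl)-AMC for 60 min at 30 °C, stopped with 1.7 μM SATFMK, and developed with trypsin. AMC fluorescence was read at 350/450 nm and reported as residual activity or as IC50 from a four-parameter logistic fit.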

[2] = target: T1, HDAC8 (Homo sapiens, UniProt Q9BY41); assay: HDAC enzyme activity assay; format: biochemical; settings: for remaining activity at 50 µM: read-out: Residual HDAC8 activity at 50 μM
T1 sequence (Q9BY41 1-377): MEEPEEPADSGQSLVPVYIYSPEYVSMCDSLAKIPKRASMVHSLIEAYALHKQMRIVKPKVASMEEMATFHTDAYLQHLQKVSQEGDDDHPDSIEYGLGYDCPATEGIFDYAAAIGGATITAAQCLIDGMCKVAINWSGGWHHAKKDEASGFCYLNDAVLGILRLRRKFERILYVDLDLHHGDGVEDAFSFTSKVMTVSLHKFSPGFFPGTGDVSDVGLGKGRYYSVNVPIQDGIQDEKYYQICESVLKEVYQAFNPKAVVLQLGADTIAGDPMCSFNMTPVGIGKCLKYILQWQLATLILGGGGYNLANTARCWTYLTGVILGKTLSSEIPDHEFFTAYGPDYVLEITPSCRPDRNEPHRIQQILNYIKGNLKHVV
Procedure, shortened: as §1

[3] = system: CEM leukemia cells; assay: Differential Nuclear Staining; format: cell-based, human; settings: 48 h; for CC50: Homo sapiens; for cell death at 100 μM: CEM, DNS assay
Procedure, shortened: (§2)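 Cells were seeded at 10,000/well and exposed to test compound for 48 h at 1% (v/v) final DMSO. The first screen used a single concentration with controls in quadruplicate. Dose-response used 0.5–100 μM in triplicate. Controls: DMSO vehicle, hydrogen peroxide (positive), untreated (negative). Hoechst 33342 plus PI were added 2 h before automated imaging, and colocalised signal was scored as dead. […] Two-tailed t-test versus DMSO.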

[4] = system: K-562 leukemia cells; assay: Differential Nuclear Staining; format: cell-based, human; settings: for CC50: Homo sapiens, K562, 48 h; for cell death at 100 μM: K562, DNS assay, 48 h
Procedure, shortened: as §2

[5] = system: KCL-22 leukemia cells; assay: Differential Nuclear Staining; format: cell-based, human; settings: for cell death at 100 μM: KCL22, DNS assay, 48 h
Procedure, shortened: as §2

[6] = target: T1, HDAC8; assay: Thermal shift assay; format: binding

HDAC4, sequence (P56524 648-1057 limits assumed): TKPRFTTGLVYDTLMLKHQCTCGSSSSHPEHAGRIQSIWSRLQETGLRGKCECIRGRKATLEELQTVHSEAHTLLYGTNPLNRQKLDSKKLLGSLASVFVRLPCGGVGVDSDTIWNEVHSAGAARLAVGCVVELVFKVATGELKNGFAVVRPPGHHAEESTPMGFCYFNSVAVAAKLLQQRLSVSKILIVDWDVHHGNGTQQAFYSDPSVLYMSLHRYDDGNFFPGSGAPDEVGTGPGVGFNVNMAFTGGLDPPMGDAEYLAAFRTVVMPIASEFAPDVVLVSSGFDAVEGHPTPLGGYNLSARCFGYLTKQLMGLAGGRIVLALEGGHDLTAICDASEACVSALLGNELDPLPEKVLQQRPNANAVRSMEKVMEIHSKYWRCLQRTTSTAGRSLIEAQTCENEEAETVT

Compound | IC50 [1] | remaining activity at 50 µM [1] | IC50 [2] | remaining activity at 50 µM [2] | also measured
Cc1cnc(NC(=O)CN2C(=O)SC(=Cc3ccccn3)C2=O)s1 [Compound P21, 2-(2,4-dioxo-5-(pyridin-2-ylmethylene)thiazolidin-3-yl)-N-(5-methylthiazol-2-yl)acetamide] | > 50 µM | 100% | > 50 µM | 54% | 
O=C(CN1C(=O)SC(=Cc2ccccn2)C1=O)Nc1ccccc1Oc1ccccc1 [Compound P13, 2-(2,4-dioxo-5-(pyridin-2-ylmethylene)thiazolidin-3-yl)-N-(2-phenoxyphenyl)acetamide] | > 50 µM | 100% | > 50 µM | 91% | 
O=C(CN1C(=O)SC(=Cc2ccccn2)C1=O)Nc1cccc(F)c1 [Compound P3, 2-(2,4-dioxo-5-(pyridin-2-ylmethylene)thiazolidin-3-yl)-N-(3-fluorophenyl)acetamide] | > 50 µM | 100% | > 50 µM | 53% | 
O=C(CN1C(=O)SC(=Cc2ccccn2)C1=O)Nc1ccc(Br)cc1F [Compound P4, N-(4-bromo-2-fluorophenyl)-2-(2,4-dioxo-5-(pyridin-2-ylmethylene)thiazolidin-3-yl)acetamide] | > 50 µM | 100% | > 50 µM | 85% | 
O=C(CN1C(=O)SC(=Cc2ccccn2)C1=O)Nc1ccccn1 [Compound P23, 2-(2,4-dioxo-5-(pyridin-2-ylmethylene)thiazolidin-3-yl)-N-(pyridin-2-yl)acetamide] | > 50 µM | 85% | > 50 µM | 54% | 
O=C(CN1C(=O)SC(=Cc2ccccn2)C1=O)Nc1c(F)cc(Br)cc1F [Compound P15, N-(4-bromo-2,6-difluorophenyl)-2-(2,4-dioxo-5-(pyridin-2-ylmethylene)thiazolidin-3-yl)acetamide] | > 50 µM | 100% | > 50 µM | 94% | 
O=C(CN1C(=O)SC(=Cc2ccccn2)C1=O)Nc1ccc(Br)c(Br)c1 [Compound P25, N-(3,4-dibromophenyl)-2-(2,4-dioxo-5-(pyridin-2-ylmethylene)thiazolidin-3-yl)acetamide] | > 50 µM | 86% | > 50 µM | 89% | CC50 [3]: 39 ± 1.69 µM; CC50 [4]: 65.6 ± 1.13 µM; CC50 ([5]; Homo sapiens, KCL-22, 48 h): 82.2 ± 0.32 µM
O=C(CN1C(=O)SC(=Cc2ccccn2)C1=O)Nc1cc(C(F)(F)F)ccc1Cl [Compound P9, N-(2-chloro-5-(trifluoromethyl)phenyl)-2-(2,4-dioxo-5-(pyridin-2-ylmethylene)thiazolidin-3-yl)acetamide] |  | 100% |  | 38% | cell death at 100 μM [3]: 4.80% cell death at 100 μM; Thermal shift (ΔT), stabilizing effect on HDAC8 [6]: did not confer significant stability to the protein; CC50 [4]: 102 ± 2.45 µM; cell death at 100 μM [5]: 6.54% cell death at 100 μM
COc1ccc(NC(=O)CN2C(=O)SC(=Cc3ccccn3)C2=O)cc1 [Compound P14, 2-(2,4-dioxo-5-(pyridin-2-ylmethylene)thiazolidin-3-yl)-N-(4-methoxyphenyl)acetamide] | > 50 µM | 100% | > 50 µM | 67% | 
O=C(CN1C(=O)SC(=Cc2ccccn2)C1=O)Nc1ccccc1F [Compound P2, 2-(2,4-dioxo-5-(pyridin-2-ylmethylene)thiazolidin-3-yl)-N-(2-fluorophenyl)acetamide] | > 50 µM | 100% | > 50 µM | 92% | 
O=C(CN1C(=O)SC(=Cc2ccccn2)C1=O)Nc1ccc(F)cc1F [Compound P5, N-(2,4-difluorophenyl)-2-(2,4-dioxo-5-(pyridin-2-ylmethylene)thiazolidin-3-yl)acetamide] | 50 µM | 59% | > 50 µM | 80% | Thermal shift (ΔT), stabilizing effect on HDAC8 [6]: did not confer significant stability to the protein
2-(2,4-dioxo-5-(pyridin-2-ylmethylene)thiazolidin-3-yl)-N-(4-methylisoxazol-3-yl)acetamide [Compound P18] |  |  |  |  | Residual HDAC4 activity at 50 μM ([1]; 50 μM): 100%; IC50 ([1]; read-out: HDAC4 IC50, triplicates, N=3): > 50 µM; Residual HDAC8 activity at 50 μM ([2]; 50 μM): 99%; IC50 ([2]; read-out: HDAC8 IC50, triplicates, N=3): > 50 µM
Cc1ccc(NC(=O)CN2C(=O)SC(=Cc3ccccn3)C2=O)cc1 [Compound P12, 2-(2,4-dioxo-5-(pyridin-2-ylmethylene)thiazolidin-3-yl)-N-(p-tolyl)acetamide] |  | 100% | 47 ± 1.1 µM | 75% | cell death at 100 μM [3]: 38.67% cell death at 100 μM; Thermal shift (ΔT), stabilizing effect on HDAC8 [6]: did not confer significant stability to the protein; cell death at 100 μM [4]: 39.42% cell death at 100 μM; cell death at 100 μM [5]: 24.81% cell death at 100 μM
Cc1ccc(NC(=O)CN2C(=O)SC(=Cc3ccccn3)C2=O)cc1Cl [Compound P17, N-(3-chloro-4-methylphenyl)-2-(2,4-dioxo-5-(pyridin-2-ylmethylene)thiazolidin-3-yl)acetamide] | > 50 µM | 100% | > 50 µM | 88% | 
O=C(CN1C(=O)SC(=Cc2ccccn2)C1=O)Nc1ccccc1 [Compound P1, 2-(2,4-dioxo-5-(pyridin-2-ylmethylene)thiazolidin-3-yl)-N-phenylacetamide] | > 50 µM | 100% | > 50 µM | 89% | 
O=C(CN1C(=O)SC(=Cc2ccccn2)C1=O)Nc1ccc(Cl)cc1C(F)(F)F [Compound P7, N-(4-chloro-2-(trifluoromethyl)phenyl)-2-(2,4-dioxo-5-(pyridin-2-ylmethylene)thiazolidin-3-yl)acetamide] | > 50 µM | 100% | > 50 µM | 61% | 
COc1cccc(NC(=O)CN2C(=O)SC(=Cc3ccccn3)C2=O)c1 [Compound P24, 2-(2,4-dioxo-5-(pyridin-2-ylmethylene)thiazolidin-3-yl)-N-(3-methoxyphenyl)acetamide] | > 50 µM | 100% | > 50 µM | 68% | 
O=C(CN1C(=O)SC(=Cc2ccccn2)C1=O)Nc1ccc(Br)cc1 [Compound P22, N-(4-bromophenyl)-2-(2,4-dioxo-5-(pyridin-2-ylmethylene)thiazolidin-3-yl)acetamide] | > 50 µM | 100% | > 50 µM | 64% | 
O=C(CN1C(=O)SC(=Cc2ccccn2)C1=O)Nc1nccs1 [Compound P20, 2-(2,4-dioxo-5-(pyridin-2-ylmethylene)thiazolidin-3-yl)-N-(thiazol-2-yl)acetamide] | > 50 µM | 100% | > 50 µM | 92% | 
O=C(CN1C(=O)SC(=Cc2ccccn2)C1=O)Nc1cccc(C(F)(F)F)c1 [Compound P6, 2-(2,4-dioxo-5-(pyridin-2-ylmethylene)thiazolidin-3-yl)-N-(3-(trifluoromethyl)phenyl)acetamide] | > 50 µM | 100% | > 50 µM | 82% | 
O=C(CN1C(=O)SC(=Cc2ccccn2)C1=O)Nc1ccc([N+](=O)[O-])cc1 [Compound P16, 2-(2,4-dioxo-5-(pyridin-2-ylmethylene)thiazolidin-3-yl)-N-(4-nitrophenyl)acetamide] | > 50 µM | 100% | > 50 µM |  | 
O=C(CN1C(=O)SC(=Cc2ccccn2)C1=O)Nc1ccc(Cl)c(Cl)c1 [Compound P8, N-(3,4-dichlorophenyl)-2-(2,4-dioxo-5-(pyridin-2-ylmethylene)thiazolidin-3-yl)acetamide] | > 50 µM | 100% | > 50 µM | 82% | CC50 [3]: 36.9 ± 1.11 µM; cell death at 100 μM [4]: 40.28% cell death at 100 μM; cell death at 100 μM [5]: 29.22% cell death at 100 μM
O=C(CN1C(=O)SC(=Cc2ccccn2)C1=O)Nc1ccc(F)cc1 [Compound P11, 2-(2,4-dioxo-5-(pyridin-2-ylmethylene)thiazolidin-3-yl)-N-(4-fluorophenyl)acetamide] | > 50 µM | 100% | > 50 µM |  | 
